Format in all cases: functional, cell-based
One assay has as its system SNB-19. The assay is described as follows: Antiproliferative activity against human SNB19 cells assessed as reduction in cell viability incubated for 72 hrs by WST1 assay.
Another assay relates to COLO-829. The assay is described as follows: Antiproliferative activity against human COLO829 cells assessed as reduction in cell viability incubated for 72 hrs by WST1 assay.
A further assay has as its system C32. The assay is described as follows: Antiproliferative activity against human C32 cells assessed as reduction in cell viability incubated for 72 hrs by WST1 assay. Summed up: (§1)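 Cells held at 37 °C under 5% CO2 and seeded at 5 × 10^4 cells/well in DMEM with 10% FCS plus streptomycin and penicillin. Compounds were dissolved in DMSO and exposed for 72 h. WST-1 formazan was read at 450 nm. IC50 was derived from the mean ± SD of at least three independent experiments run in triplicate. Cisplatin served as reference.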

The subject of another assay is MCF7. The assay is described as follows: Antiproliferative activity against human MCF7 cells assessed as reduction in cell viability incubated for 72 hrs by WST1 assay. The method, boiled down:
as §1

A further assay has as its system T47D. The assay can be described thus: Antiproliferative activity against human T47D cells assessed as reduction in cell viability incubated for 72 hrs by WST1 assay.
The subject of another assay is MDA-MB-231. The assay can be described thus: Antiproliferative activity against human MDA-MB-231 cells assessed as reduction in cell viability incubated for 72 hrs by WST1 assay.
The next assay deals with A549. The assay can be described thus: Antiproliferative activity against human A549 cells assessed as reduction in cell viability incubated for 72 hrs by WST1 assay. Summed up: as §1
The mark [1] stands for this setting: Homo sapiens, COLO-829, 72 h, read-out: IC50.
[2] abbreviates: Homo sapiens, C32, 72 h, read-out: IC50.
[3] abbreviates: Homo sapiens, T47D, 72 h, read-out: IC50.
Where [4] appears, read: Homo sapiens, MDA-MB-231, 72 h, read-out: IC50.
Setting [5] is: Homo sapiens, A549, 72 h, read-out: IC50.
The mark [6] stands for this setting: Homo sapiens, SNB-19, 72 h, read-out: IC50.
Where [7] appears, read: Homo sapiens, MCF7, 72 h, read-out: IC50.

With `C=C(C)[C@@H]1CC[C@]2(COC3=C(Cl)C(=O)c4ccc(C)nc4C3=O)CC[C@]3(C)[C@H](CC[C@@H]4[C@@]5(C)CC[C@H](O)C(C)(C)[C@@H]5CC[C@]43C)[C@@H]12`, the IC50 result was “Not Active” in the assay on SNB-19 (snb-19); 1.13 µM in the assay with COLO-829 (setting [1]); 12.7 µM with C32 (setting [2]); “Not Active” in the assay on MCF7 (mcf7); 90.4 µM in the assay with T47D (setting [3]); 11 µM in the assay on MDA-MB-231 (setting [4]). Further, in the assay with A549 (setting [5]), the IC50 was determined as 1.62 µM.
In the case of `C=C(C)[C@@H]1CC[C@]2(COC3=C(Cl)C(=O)c4ccccc4C3=O)CC[C@]3(C)[C@H](CC[C@@H]4[C@@]5(C)CC[C@H](OC(C)=O)C(C)(C)[C@@H]5CC[C@]43C)[C@@H]12`, the IC50 is 3.38 µM with SNB-19 (setting [6]); 1.08 µM in the assay on COLO-829 (setting [1]); 13.8 µM in the assay with C32 (setting [2]); 71.4 µM in the assay with MCF7 (setting [7]); 12.6 µM in the assay with T47D (setting [3]); “Not Active” in the assay on MDA-MB-231 (mda-mb-231). Besides, the IC50 in the assay with A549 (setting [5]) was determined as 1.15 µM.
For `O=C1C(Cl)=C(Cl)C(=O)c2ccccc21` [Dichlon], the IC50 entry was “Not Active” in the assay on SNB-19 (snb-19); 37.9 µM with COLO-829 (setting [1]); “Not Active” in the assay with C32 (c32); “Not Active” in the assay with MCF7 (mcf7); “Not Active” in the assay with T47D (t47d); “Not Active” in the assay on MDA-MB-231 (mda-mb-231). Also, the IC50 entry in the assay with A549 (a549) is reported as “Not Active”.
`C=C(C)[C@@H]1CC[C@]2(COC3=C(Cl)C(=O)c4ccccc4C3=O)CC[C@]3(C)[C@H](CC[C@@H]4[C@@]5(C)CC[C@H](O)C(C)(C)[C@@H]5CC[C@]43C)[C@@H]12`: the IC50 was 9.49 µM with SNB-19 (setting [6]); “Not Active” in the assay on COLO-829 (colo-829); “Not Active” with C32 (c32); “Not Active” in the assay on MCF7 (mcf7); 1.47 µM in the assay on T47D (setting [3]); “Not Active” in the assay with MDA-MB-231 (mda-mb-231). In addition, the IC50 with A549 (setting [5]) is 10.6 µM.
As to `C=C(C)[C@@H]1CC[C@]2(COC3=C(Cl)C(=O)c4cccnc4C3=O)CC[C@]3(C)[C@H](CC[C@@H]4[C@@]5(C)CC[C@H](O)C(C)(C)[C@@H]5CC[C@]43C)[C@@H]12`, the IC50 entry in the assay on SNB-19 (snb-19) was “Not Active”; with COLO-829 (setting [1]) it was 95.5 µM; in the assay with C32 (c32), “Not Active”; in the assay with MCF7 (setting [7]) it was 94.8 µM; with T47D (setting [3]) it was 13.2 µM; in the assay on MDA-MB-231 (setting [4]), 80.4 µM. In the assay on A549 (setting [5]), the IC50 came to 8.58 µM.
As to `C=C(C)[C@@H]1CC[C@]2(COC3=C(Cl)C(=O)c4ccc(C)nc4C3=O)CC[C@]3(C)[C@H](CC[C@@H]4[C@@]5(C)CC[C@H](OC(C)=O)C(C)(C)[C@@H]5CC[C@]43C)[C@@H]12`, the IC50 result was “Not Active” in the assay with SNB-19 (snb-19); 93.8 µM in the assay with COLO-829 (setting [1]); 1.33 µM in the assay with C32 (setting [2]); 89.3 µM in the assay with MCF7 (setting [7]); “Not Active” with T47D (t47d); 5.88 µM in the assay on MDA-MB-231 (setting [4]). Moreover, in the assay on A549 (setting [5]), the IC50 stood at 0.64 µM.
On to `C=C(C)[C@@H]1CC[C@]2(COC3=C(Cl)C(=O)c4cccnc4C3=O)CC[C@]3(C)[C@H](CC[C@@H]4[C@@]5(C)CC[C@H](OC(C)=O)C(C)(C)[C@@H]5CC[C@]43C)[C@@H]12`, for which the IC50 entry with SNB-19 (snb-19) is “Not Active”; with COLO-829 (colo-829) it was “Not Active”; in the assay on C32 (c32) it was “Not Active”; in the assay on MCF7 (setting [7]), 96.8 µM; in the assay with T47D (t47d), “Not Active”; with MDA-MB-231 (mda-mb-231), “Not Active”. Moreover, the IC50 in the assay with A549 (setting [5]) turned out to be 14.3 µM.
With `C=C(COC1=C(Cl)C(=O)c2ccccc2C1=O)[C@@H]1CC[C@]2(COC(C)=O)CC[C@]3(C)[C@H](CC[C@@H]4[C@@]5(C)CC[C@H](OC(C)=O)C(C)(C)[C@@H]5CC[C@]43C)[C@@H]12`, the IC50 result in the assay on SNB-19 (snb-19) is “Not Active”; in the assay with COLO-829 (colo-829), “Not Active”; in the assay on C32 (setting [2]), 24.7 µM; with MCF7 (mcf7) it was “Not Active”; in the assay on T47D (t47d) it was “Not Active”; with MDA-MB-231 (setting [4]), 61.2 µM. Moreover, the IC50 in the assay on A549 (setting [5]) was 53.9 µM.
Take `C=C(COC1=C(Cl)C(=O)c2cccnc2C1=O)[C@@H]1CC[C@]2(COC(C)=O)CC[C@]3(C)[C@H](CC[C@@H]4[C@@]5(C)CC[C@H](OC(C)=O)C(C)(C)[C@@H]5CC[C@]43C)[C@@H]12`: the IC50 worked out at 62.5 µM in the assay with SNB-19 (setting [6]); 0.13 µM in the assay with COLO-829 (setting [1]); 22.9 µM in the assay on C32 (setting [2]); 11.6 µM with MCF7 (setting [7]); 12.8 µM with T47D (setting [3]); 60.4 µM in the assay on MDA-MB-231 (setting [4]). Moreover, the IC50 in the assay on A549 (setting [5]) came to 3.3 µM.
Regarding `C#CC(=O)OC[C@]12CC[C@@H](C(=C)C)[C@@H]1[C@H]1CC[C@@H]3[C@@]4(C)CC[C@H](OC5=C(Cl)C(=O)c6ccc(C)nc6C5=O)C(C)(C)[C@@H]4CC[C@@]3(C)[C@]1(C)CC2`, the IC50 is 10.8 µM with SNB-19 (setting [6]); “Not Active” with COLO-829 (colo-829); “Not Active” in the assay on C32 (c32); 18 µM in the assay with MCF7 (setting [7]); “Not Active” with T47D (t47d); 36.9 µM in the assay with MDA-MB-231 (setting [4]). Besides, in the assay with A549 (setting [5]), the IC50 was 18.4 µM.
Consider `C#CC(=O)OC[C@]12CC[C@@H](C(=C)C)[C@@H]1[C@H]1CC[C@@H]3[C@@]4(C)CC[C@H](OC5=C(Cl)C(=O)c6ccccc6C5=O)C(C)(C)[C@@H]4CC[C@@]3(C)[C@]1(C)CC2`, for which the IC50 entry in the assay with SNB-19 (snb-19) was “Not Active”; in the assay on COLO-829 (colo-829) it was “Not Active”; with C32 (setting [2]) it was 1.04 µM; in the assay with MCF7 (setting [7]), 36.6 µM; in the assay with T47D (setting [3]) it was 96.1 µM; in the assay on MDA-MB-231 (setting [4]), 6.77 µM. In the assay on A549 (setting [5]), the IC50 is 1.28 µM.
On to `Cc1ccc2c(n1)C(=O)C(Cl)=C(Cl)C2=O`, for which the IC50 entry was “Not Active” in the assay on SNB-19 (snb-19); 26.4 µM in the assay on COLO-829 (setting [1]); “Not Active” with C32 (c32); “Not Active” in the assay with MCF7 (mcf7); “Not Active” in the assay on T47D (t47d); “Not Active” with MDA-MB-231 (mda-mb-231). Besides, the IC50 result in the assay on A549 (a549) is recorded as “Not Active”.
Turning to `C=C(COC1=C(Cl)C(=O)c2ccc(C)nc2C1=O)[C@@H]1CC[C@]2(COC(C)=O)CC[C@]3(C)[C@H](CC[C@@H]4[C@@]5(C)CC[C@H](OC(C)=O)C(C)(C)[C@@H]5CC[C@]43C)[C@@H]12`, the IC50 result is “Not Active” in the assay with SNB-19 (snb-19); 0.12 µM with COLO-829 (setting [1]); 1.14 µM with C32 (setting [2]); 0.94 µM in the assay with MCF7 (setting [7]); 10.3 µM with T47D (setting [3]); 0.11 µM in the assay on MDA-MB-231 (setting [4]). For the same compound, the IC50 in the assay on A549 (setting [5]) was 0.84 µM.
Consider `C=C(C)[C@@H]1CC[C@]2(CO)CC[C@]3(C)[C@H](CC[C@@H]4[C@@]5(C)CC[C@H](O)C(C)(C)[C@@H]5CC[C@]43C)[C@@H]12` [BETULIN], for which the IC50 result with SNB-19 (snb-19) was “Not Active”; with COLO-829 (colo-829), “Not Active”; with C32 (c32), “Not Active”; in the assay on MCF7 (setting [7]), 43.9 µM; in the assay on T47D (setting [3]), 20.7 µM; in the assay with MDA-MB-231 (setting [4]) it was 96.2 µM. Also, in the assay with A549 (setting [5]), the IC50 was determined as 59.7 µM.
Regarding `C=C(C)[C@@H]1CC[C@]2(COC(C)=O)CC[C@]3(C)[C@H](CC[C@@H]4[C@@]5(C)CC[C@H](OC6=C(Cl)C(=O)c7cccnc7C6=O)C(C)(C)[C@@H]5CC[C@]43C)[C@@H]12`, the IC50 entry in the assay on SNB-19 (snb-19) is “Not Active”; with COLO-829 (colo-829), “Not Active”; with C32 (c32), “Not Active”; in the assay with MCF7 (mcf7) it was “Not Active”; in the assay on T47D (setting [3]) it was 86.8 µM; with MDA-MB-231 (mda-mb-231) it was “Not Active”. Further, the IC50 in the assay with A549 (setting [5]) amounted to 13.5 µM.

The values above are taken from ChEMBL document CHEMBL4393724, “Betulin-1,4-quinone hybrids: Synthesis, anticancer activity and molecular docking study with NQO1 enzyme” (Eur J Med Chem, 2019).
